Experimental data from publication PMC4987166 (Clinical cancer research : an official journal of the …, 2016).

Columns and labels:
[1] = Serum drug levels in mice; conditions: mouse, in vivo
HepG2 cells = assay: Time-lapse microscopy of HepG2 proliferation; assay type: cell-based; conditions: 50 nmol/L mithramycin, 50 nmol/L EC-8042 or 7.5 nmol/L EC-8105
rat = assay: Rat toxicity: liver enzymes, liver synthetic function, hematopoiesis; conditions: in vivo, 8 mg/kg
CD-1 mice = assay: Maximum tolerated dose in healthy CD-1 mice; conditions: mouse, in vivo
[2] = test system: EWS-FLI1 target genes EZH2, NR0B1, and ID2; assay: Immunoblot of EWS-FLI1 downstream targets; assay type: cell-based; conditions: TC32 cells, 50 nmol/L, 18 h
TC71 xenograft [3] = assay: TC71 Ewing sarcoma xenograft in nude mice; assay type: in vivo
γH2AX phosphorylation = assay: DNA damage by phosphorylation of γH2AX; assay type: cell-based; conditions: 50 nmol/L mithramycin, 50 nmol/L EC-8042 or 7.5 nmol/L EC-8105
Ewing sarcoma cells = assay: Cell proliferation / cell viability IC50 at 48 h; assay type: cell-based; conditions: read-out: cell viability IC50; 48 h of treatment
Method in brief: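 Ewing sarcoma cells (TC32/TC71), STR-authenticated, grown in RPMI 1640 with 10% FBS, 2mM L-Gln and penicillin/streptomycin. Cells exposed to test compound for 48 h and cell number recorded across a dose range. IC50 from non-linear regression over at least 3 independent experiments.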

[4] = test system: EWS-FLI1 target genes (NR0B1); assay: Quantitative RT-PCR of NR0B1 and EWS-FLI1 target gene expression in TC32 cells; assay type: cell-based; conditions: for concentration showing equivalent suppression of EWS-FLI1 targets NR0B1, EZH2, and ID2: qPCR, 12 h
[5] = test system: NR0B1 expression (EWS-FLI1 activity); assay: Immunofluorescence for NR0B1 in xenograft tumor tissue; assay type: in vivo, mouse; conditions: TC71 xenograft, day 3 of treatment, IP
TC71 xenograft [6] = conditions: TC32 and TC71 xenografts, 1 mg/kg IP M/W/F; cited from earlier work

Compound	serum levels of drug [1]	proliferation of HepG2 cells (HepG2 cells)	other toxicities (myelosuppression, compromise of liver synthetic function) (rat)	Intraperitoneal MTD (CD-1 mice; ip)	Intravenous MTD (CD-1 mice; iv)	suppression of EWS-FLI1 targets EZH2, NR0B1, and ID2 at the protein level [2]	tumor regression (TC71 xenograft [3]; 24 mg/kg IP (12% of the IP MTD))	tumor growth rate less per day than the control (TC71 xenograft [3]; 24 mg/kg IP M/W/F, while being treated)	mean tumor size on day 11 of treatment (TC71 xenograft [3]; 24 mg/kg IP, control 3177 mm^3)	tumor growth less per day than the control (TC71 xenograft [3]; 24 mg/kg IV Q3D, while on treatment)	survival of treated cohort (TC71 xenograft [3]; 24 mg/kg IV, P <0.0001)	DNA damage as measured by phosphorylation of γH2AX (γH2AX phosphorylation)	IC50 (Ewing sarcoma cells)	effect on panel of EWS-FLI1 target genes ([4]; Fig. 3B, legend: 15 nM for 18 h or 3 h)	concentration showing equivalent suppression of EWS-FLI1 targets NR0B1, EZH2, and ID2 [4]	EWS-FLI1 activity in tumor tissue by NR0B1 immunofluorescent staining [5]	xenograft tumor growth (TC71 xenograft [6])	fold change in NR0B1 expression ([4]; TC32 cells, 50 nmol/L, 12 hr, qPCR vs GAPDH)
CO[C@@H]([C@@H]1Cc2cc3cc(O[C@H]4CC(O[C@H]5CC(O)[C@H](O)C(C)O5)[C@H](O)C(C)O4)c(C)c(O)c3c(O)c2C(=O)[C@H]1O[C@H]1CC(O[C@H]2CC(O[C@H]3CC(O)[C@H](O)C(C)O3)[C@@H](O)C(C)O2)[C@H](O)C(C)O1)[C@@H](O)C(C)=O (stereo partly drawn) [EC-8042]	4.295 µM	neither EC-8105 or EC-8042 had any effect	no evidence of other toxicities	200 mg/kg	64 mg/kg	suppressed	every tumor in every mouse showed some level of regression	268.2 mm^3	422.5 mm^3	151 mm^3	extended the survival	no DNA damaging effects	37.8 nM	All the EWS-FLI1 induced targets were suppressed and all the repressed targets were induced to a comparable extent as mithramycin	50 nmol/L	clear suppression of EWS-FLI1 activity		
mithramycin [reference compound]						suppressed							15.5 nM		50 nmol/L		markedly suppresses and even regresses tumor growth	0.48
